How the values were obtained:
[1] = system: bovine brain tubulin; assay: Cell-free MT assembly assay with purified tubulin; assay type: biochemical
[2] = system: T98G cells; assay: Cell number using WST-1; assay type: cell-based, human; settings: for reduction of cell number: T98G, 10 µM, WST-1
How it was run: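 T98G cells (ATCC, STR-authenticated, under 6 months in culture) grown in DMEM or RPMI with 10% FBS, 100 U/mL penicillin and 100 µg/mL streptomycin at 37°C, 5% CO2. Cells exposed to test compound at 10 µM, with nocodazole or paclitaxel (10 µM each) run in parallel. Cell number followed over 72 hrs by WST-1 per kit protocol. Mean ± SEM of at least 3 independent experiments.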

[3] = system: T98G cells; assay: Live cell imaging of EB3-GFP on assembling MTs; assay type: cell-based, human; settings: nocodazole 1 µM, by 15 min
How it was run: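 T98G cells transfected with EB3-GFP and RFP-CenpB to mark growing MT plus ends and centromeres. Treated with test compound (0.5 or 3 µM) or nocodazole (1 µM). Movies of 30 sec at 500 ms intervals were taken on a deconvolution microscope starting 10 min after drug addition. Images were deconvolved, and MT assembly rates were tracked in interphase cells.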

[4] = system: MDA-MB-231 breast cancer cells; assay: Viability of positive-control breast cancer cells; assay type: cell-based; settings: MDA-MB-231, by 72 hrs

Compound: COC(=O)Nc1nc2ccc(C(=O)c3cccs3)cc2[nH]1 [nocodazole]
- level of free tubulin [1]: triggered an increase the free tubulin
- reduction of cell number ([2]; 12 hrs): 10–15%
- reduction of cell number ([2]; 72 hrs): 34%
- assembling MTs in live cells [3]: abolished all assembling MTs

Compound: CC(=O)O[C@H]1C(=O)[C@@]2(C)[C@H]([C@H](OC(=O)c3ccccc3)[C@]3(O)C[C@H](OC(=O)[C@H](O)[C@@H](NC(=O)c4ccccc4)c4ccccc4)C(C)=C1C3(C)C)[C@]1(OC(C)=O)CO[C@@H]1C[C@@H]2O [paclitaxel]
- level of free tubulin [1]: decrease in free tubulin levels
- reduction of cell number ([2]; 12 hrs): 10–15%
- reduction of cell number ([2]; 72 hrs): inactive
- viability [4]: reduced the viability

Compound: Z-DEVD-FMK
- effect of caspase-3 inhibition on the antineoplastic action of ST-11 ([2]; Z-DEVD-FMK 10 µM, 15 min preincubation, ST-11 10 µM): blocked the antineoplastic action of ST-11

Reference: PMC5010991 (Molecular cancer therapeutics, 2016)
